# ALR inh: inhibitors of human ALR sulfhydryl oxidase, primary screen, biochemical, H2O2 detection, HRP-luminol luminescence, single point | FAD-linked sulfhydryl oxidase ALR (Homo sapiens), P55789 | purified ALR, DTT oxidation | inhibition, % (test concentration not listed) | actives 3.8% (n = 290,000);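 active means mean replicate inhibition above about 79%, with every replicate also reaching it, limit read from the data; inconclusive means only one of the two criteria met; inactive means mean below limit and not every replicate reaching it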
# Target sequence (P55789 whole entry, looked up): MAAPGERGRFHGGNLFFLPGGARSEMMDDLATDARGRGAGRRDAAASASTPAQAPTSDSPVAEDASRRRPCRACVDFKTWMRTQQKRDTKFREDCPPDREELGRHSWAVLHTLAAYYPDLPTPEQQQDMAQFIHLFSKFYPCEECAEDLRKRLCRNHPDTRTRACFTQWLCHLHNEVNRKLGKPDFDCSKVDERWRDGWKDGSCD
# N-glyco inh: increase of ERlucT glycosylation luciferase signal, primary screen, N-linked glycosylation inhibitor project, D54 ERlucT cells, luminescence, set 2; AID 588692, 2011; actives 0.23% (n = 360,000); D54 ERlucT glycosylation luciferase reporter, 24 h; percent of 100 nM tunicamycin response; reporter increase, % at 12.5 µM;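 active means mean luciferase reporter signal, scaled so untreated is 0 and the glycosylation-blocking control 100, at or above a set limit in every replicate; inconclusive means mean reaches the limit but not every replicate does; inactive means mean below the limit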;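 further: luciferase carries N-glycosylation sites so blocking glycosylation raises the light; 0% = median of neutral control wells and 100% = median of 100 nM tunicamycin wells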
# T cell HTS: modulators of CD8 T cell-vesicle binding, primary screen, mouse 2C CD8+ T cells, flow cytometry; 2C CD8+ T cell-vesicle binding; hits give low values; response (vesicle binding), % at 7 µM; actives 0.068% (n = 330,000); AID 2052, 2009;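 active means response, share of CD8 T cells binding vesicles, and their 90th percentile fluorescence all below set limits, cut at about 80% in these data, passing the limit was not always enough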;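 further: values below 100% mean blocked vesicle binding to the CD8+ T cells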
#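 Test system: purified 2C TCR transgenic mouse naive CD8+ T cells. Probe or stimulus: QL9-peptide-loaded Drosophila micro-vesicles bearing Ld, ICAM-1 and B7-1. Incubation: binding step 1.5 h, 37 °C, antibody labelling 20 min, ice. Measured by: flow cytometry of vesicle-bound cells.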
# Starred values were filed as active, the others as inactive; i = inactive; ? = inconclusive; . = no result given. This excerpt belongs to a sample that is enriched for hits.
SMILES,ALR inh,N-glyco inh,T cell HTS
Cc1ccc([N+](=O)[O-])cc1S(=O)(=O)Nc1ccc(O)c(Sc2ncn[nH]2)c1,94*,1,232
Cc1cccc(OCC(=O)N/N=C/c2ccc(N(C)C)cc2)c1,98*,1,309
O=C(Nc1ccccc1O)c1ccc2c(c1)C(=O)N(N1C(=O)c3ccccc3C1=O)C2=O,6,4,0
CC1=C(C(=O)Nc2ccc(CC(=O)NCc3ccccc3C)cc2)SCCO1,-9,2,i
COCCN(C(=O)COC(=O)c1ccc(Br)o1)c1c(N)n(Cc2ccccc2)c(=O)[nH]c1=O,.,1,.
O=C(c1ccc(Br)o1)N1CCN=C1SCc1cccc(F)c1,58,1,359
Cc1noc(NS(=O)(=O)c2ccc(N/C=C\C(=O)c3ccncc3)cc2)c1C,9,1,208
CCN(CC)c1ccc(/C=N\N2CCN(Cc3ccc(C)cc3)CC2)cc1,98*,2,110
CCOc1cc(/C=N/Nc2cccc(C(=O)O)c2)ccc1OC(=O)c1ccccc1,.,-7,.
CCN(CCn1cccn1)C(=O)c1cc(COc2cc(C)ccc2C)on1,-13,-4,304
O=C(O)CCN1C(=O)CC(N2C(=O)/C(=C/c3ccc(Cl)cc3)SC2=S)C1=O (stereo not given),98*,-2,202
Nc1cc(Cl)ccc1CN1C(=O)c2ccccc2C1=O,.,-1,.
COc1ccc(C(C)=O)cc1COC(=O)CSCC(=O)Nc1ccc(C)cc1,2,2,834
Cn1nnnc1SCC(=O)Nc1ccccc1[N+](=O)[O-],.,-1,266
CN(C(=O)CCNC(=O)Cn1cnc2ccccc2c1=O)c1ccccc1F,0,-1,187
Cc1n[nH]c(C)c1S(=O)(=O)N(C)Cc1ccco1,-1,4,261
CC(C)CCn1nnnc1CN1CCN(C(=O)c2ccco2)CC1,-1,2,327
Cc1ccc(C(=O)NCCSCc2ccc(Cl)cc2Cl)cc1[N+](=O)[O-],89*,-1,141
OCC[C@H]1C[C@@H](O)[C@H](O)[C@]2(Cc3ccccc3CCO2)O1,.,-1,i
N#C/C(=N\Nc1ccc(Cl)c(Cl)c1)C(=O)C1CC1,19,-5,258
NC(N)=N/N=C/c1ccc2cccc(OCc3ccccc3)c2n1,-11,29*,329
O=C(COC(=O)c1cc(-c2ccccn2)nc2ccccc12)Nc1ncc(C(F)(F)F)cc1Cl,.,1,362
O=C(Nc1nc2n(n1)C(c1ccc(F)cc1)CC(c1ccccc1)N2)c1ccco1 (stereo not given),-2,-1,288
COc1ccc(CCN(C)c2ncnc3sccc23)cc1OC,-4,-1,420
Cc1ccc2nc(-c3ccc(Br)o3)oc(=O)c2c1,89*,3,245
SMILES,ALR inh,N-glyco inh,T cell HTS
O=C(CCSc1ccccc1)N1CCN(c2ccccc2)CC1,91*,0,433
COc1cc(NC(=O)CN2C(=O)C(c3ccccc3)=NC23CCCCCC3)cc(OC)c1,55,-3,329
CCN(CC)c1ccc(NC(=O)COC(=O)Cc2ccsc2)cc1,.,5,.
N#Cc1c(-c2ccccc2)nc(SCC(=O)Nc2ccc(OC(F)(F)Cl)cc2)[nH]c1=O,99*,1,52
CCC(=O)Nc1ccc(C(=O)OCC(=O)c2cccs2)cc1,-8,-2,413
CCOC(=O)c1sc(=S)n(CC)c1N,99*,1,298
CC(C)=C1C2CCC1C1C(=O)N(c3ccc(C)c(C)c3)C(=O)C21 (stereo not given),-4,1,240
CC1CCCCN1c1ccc(N)cc1C(N)=O (stereo not given),94*,2,401
CCNC(=O)CC1C(=O)N(CC)C(=S)N1NC(=O)c1ccccc1 (stereo not given),-4,1,646
O=C(NCc1ccccc1)/C(=C/c1ccccc1)NC(=O)c1ccco1,-3,0,253
O=C(O)c1c(-c2ccccc2)oc2ccc(O)cc12,10,2,121
CCC(=O)/C=C1/Sc2ccc(OC)cc2N1CC,77*,-1,498
COCCCNC(=O)CS(=O)(=O)Cc1nc(-c2cccc(OC)c2)oc1C,?,0,666
O=C(Nc1ccc(Cl)cc1)C1Cc2c(-c3cccc(F)c3)ccnc2O1 (stereo not given),.,-3,.
NS(=O)(=O)c1cccc(C(=O)OCC(=O)NC2CCCc3ccccc32)c1 (stereo not given),-4,3,60
Oc1ccc(Nc2nc(-c3ccc4ccccc4c3)cs2)cc1,12,3,160
O=C(O)/C=C/c1cccc2c1OCCO2,-3,0,122
CCNC(=O)NC(=O)C(C)OC(=O)Cc1coc2cc3c(cc12)CCC3 (stereo not given),-2,2,426
C=CCn1c(NCc2ccc(N(C)C)cc2)nc2ccccc21,99*,-2,346
Cc1cc(=O)[nH]c(SCC(=O)Nc2ccc(C(=O)O)cc2)n1,99*,1,.
Cc1ccc(Nc2c(-c3ccc(C)o3)nc3ncccn23)cc1,.,3,481
CCOc1ccc(CNC(=O)CCC(=O)N2Cc3ccccc3Oc3ncccc32)cc1,-16,-1,278
O=C1c2c(O)cc(O)cc2O[C@@]12c1c(cc(O)c3c1O[C@H](c1ccc(O)cc1)[C@@H](O)C3)O[C@@H]2c1ccc(O)cc1,99*,0,653
CNC(=O)N(O)C1N(/N=C/c2c(F)cccc2Cl)C(=S)SC1(C)C (stereo not given),.,-1,0
C=CCSc1nc(N)c(NC(=O)c2ccco2)c(=O)[nH]1,-1,-1,541
SMILES,ALR inh,N-glyco inh,T cell HTS
O=C1CC(c2ccccc2)CC(=O)N1c1ccc(C(F)(F)F)cc1,5,5,i
O=C(CSc1ncnc2c1nnn2Cc1ccccc1)NC1CCCCC1,4,1,516
CCN(c1ccc(NC(=O)c2ccc(Cl)nc2)cc1)C(C)C,?,8,232
COc1cc2c(cc1OC)C(c1cccs1)N(C(=O)c1cccc(S(=O)(=O)N(C)C)c1)CC2 (stereo not given),-15,32*,237
CN(C)c1ccc(C(=O)N2CCCC(N3CCN(Cc4ccc5c(c4)OCO5)CC3)C2)cc1 (stereo not given),97*,-4,541
N#CCSCC(=O)Nc1ccc(Br)cc1,3,-2,357
CNS(=O)(=O)c1cc(NC(=O)c2cnc(SC)n2-c2ccccc2)ccc1C,-1,-2,279
Cc1ccc(/C=N/Nc2cccc3cccnc23)c(O)c1,-1,-5,179
COc1nc2c(c(-c3cc(Br)cs3)c1C#N)Cc1ccccc1-2,.,-3,i
CC(C)C(=O)N1CCC1(C)C(=O)Nc1ccc2[nH]ccc2c1 (stereo not given),.,2,.
CC(=O)c1sc(NC(=O)c2ccc(F)c(S(=O)(=O)N3CCOCC3)c2)nc1C,3,0,325
COc1cc(C(=O)N/N=C(\C)c2ccc3c(c2)OCO3)cc(OC)c1OC,-30,34*,134
Cc1occc1C(=O)N1CCCC(Nc2ccc(F)cc2)C1 (stereo not given),98*,1,0
O=C(Cc1ccc(F)cc1)N1CCN=C1SCc1ccc([N+](=O)[O-])cc1,99*,-3,220

# Assay outcomes (PubChem BioAssay)
